This passage reports Activity and zone of inhibition results from ChEMBL document CHEMBL1150609, “New furanoid diterpenes from Caesalpinia pulcherrima” (2002).

What all share (type): functional
Experiment [1] deals with Candida albicans. Kind of experiment: Antimicrobial activity against Candida albicans UPCC 2168 assessed as antimicrobial index at 30 ug after 48 hrs.
Experiment [2] deals with Escherichia coli. As to the kind of experiment: Antimicrobial activity against Escherichia coli UPCC 1195 assessed as antimicrobial index at 30 ug after 24 hrs.
In experiment [3] the test system is Staphylococcus aureus. As to the kind of experiment: Antimicrobial activity against Staphylococcus aureus UPCC 1143 assessed as antimicrobial index at 30 ug after 24 hrs.
Experiment [4] has as its system Bacillus subtilis. Kind of experiment: Antimicrobial activity against Bacillus subtilis UPCC 1149 assessed as clearing zone at 30 ug after 24 hrs. The following applies: read-out: IZ. In a few lines:
(§1)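 Agar-well diffusion. 24 h cultures were suspended in 0.1% peptone water at about 6 × 10^8 cells/mL, and 0.1 mL was seeded into a nutrient agar overlay. Three 10 mm wells were cut per plate, each loaded with sample in 95% EtOH (70 µg test sample; 30 µg standard). Plates were incubated at 30 ± 1 °C for 24 h, and the clear inhibition zone was measured in mm.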

Experiment [5] deals with Trichophyton mentagrophytes. As to the kind of experiment: Antimicrobial activity against Trichophyton mentagrophytes UPCC 4193 assessed as clearing zone at 30 ug after 72 hrs. Particulars: read-out: IZ. In a few lines:
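T. mentagrophytes was grown as a 5-day culture and suspended in 0.1% peptone water at about 6 × 10^8 cells/mL. A 0.1 mL aliquot was seeded into a potato dextrose agar overlay with three 10 mm wells, each dosed in 95% EtOH (70 µg test sample; 30 µg standard). Plates were incubated at 30 ± 1 °C for 72 h, and the clear inhibition zone was read in mm.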

Experiment [6] has as its system Pseudomonas aeruginosa. Kind of experiment: Antimicrobial activity against Pseudomonas aeruginosa UPCC 1244 assessed as antimicrobial index at 30 ug after 24 hrs.
Experiment [7] relates to Aspergillus niger. As to the kind of experiment: Antimicrobial activity against Aspergillus niger UPCC 3701 assessed as antimicrobial index at 30 ug after 48 hrs.
The subject of experiment [8] is Escherichia coli. As to the kind of experiment: Antimicrobial activity against Escherichia coli UPCC 1195 assessed as clearing zone at 30 ug after 24 hrs. Particulars: read-out: IZ. In a few lines: as §1
For experiment [9], the system named is Candida albicans. Kind of experiment: Antimicrobial activity against Candida albicans UPCC 2168 assessed as clearing zone at 30 ug after 48 hrs. Particulars: read-out: IZ. In a few lines: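 C. albicans was grown as a 24 h culture, suspended at about 6 × 10^8 cells/mL in 0.1% peptone water, and 0.1 mL was seeded into a glucose yeast peptone agar overlay. Three 10 mm wells per plate received sample in 95% EtOH (70 µg test sample; 30 µg standard). Plates were incubated at 30 ± 1 °C for 48 h, and the clear growth-inhibition zone was measured in mm.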

Experiment [10] has as its system Pseudomonas aeruginosa. Kind of experiment: Antimicrobial activity against Pseudomonas aeruginosa UPCC 1244 assessed as clearing zone at 30 ug after 24 hrs. The following applies: read-out: IZ. In a few lines: as §1
Experiment [11] concerns Staphylococcus aureus. Kind of experiment: Antimicrobial activity against Staphylococcus aureus UPCC 1143 assessed as clearing zone at 30 ug after 24 hrs. Particulars: read-out: IZ. In a few lines: as §1
Experiment [12] concerns Bacillus subtilis. As to the kind of experiment: Antimicrobial activity against Bacillus subtilis UPCC 1149 assessed as antimicrobial index at 30 ug after 24 hrs.
In experiment [13] the test system is Trichophyton mentagrophytes. As to the kind of experiment: Antimicrobial activity against Trichophyton mentagrophytes UPCC 4193 assessed as antimicrobial index at 30 ug after 72 hrs.
For experiment [14], the system named is Aspergillus niger. As to the kind of experiment: Antimicrobial activity against Aspergillus niger UPCC 3701 assessed as clearing zone at 30 ug after 48 hrs. Particulars: read-out: IZ.

Take `COc1cccc(OC)c1C(=O)OCc1ccccc1`: the Activity worked out at 0.4 in [1]; 0.2 in [2]; 0.2 in experiment [3]; 0.3 in [6]; 0 in experiment [7]; 0.3 in [12]. The Activity in experiment [13] is 0.4. The zone of inhibition at 30 µg/disc came to 13 mm in [4]; 14 mm in [5]; 12 mm in [8]; 14 mm in experiment [9]; 13 mm in experiment [10]; 12 mm in experiment [11].
`O=C(N[C@H](CO)[C@H](O)c1ccc([N+](=O)[O-])cc1)C(Cl)Cl` [CHLORAMPHENICOL]: the Activity in experiment [2] is 1.4; in [3] it was 1.8; in experiment [6], 0.2; in [12], 2.5. Also, the zone of inhibition at 30 µg/disc was found to be 35 mm in [4], 24 mm in experiment [8], 12 mm in experiment [10] and 28 mm in experiment [11].
Take `Clc1ccccc1C(c1ccccc1)(c1ccccc1)n1ccnc1` [CLOTRIMAZOLE]: the Activity was 1 in experiment [1] and 1.1 in [13]. In addition, the figures for the zone of inhibition at 30 µg/disc in [5] and in experiment [9] were 21 mm and 20 mm, respectively.
As to `C[C@@H]1C[C@@H]([C@H](O)CC2CC(=O)NC(=O)C2)C(=O)[C@@H](C)C1` [CYCLOHEXIMIDE], the zone of inhibition at 30 µg/disc in [14] worked out at 13 mm. The Activity in experiment [7] is 0.3.
On to `C=C1c2ccoc2C[C@H]2[C@H]1C[C@@H](OC(=O)c1ccccc1)[C@@]1(O)C(C)(C)CCC[C@]21C` [ISOVOUACAPENOL A], for which the Activity in [1] is 0.4; in [2] it was 0.2; in experiment [3], 0.6; in experiment [6], 0.2; in experiment [7], 0; in experiment [12] it was 0.5. Also, the Activity in experiment [13] came to 0.2. In addition, the zone of inhibition at 30 µg/disc turned out to be 15 mm in experiment [4]; 12 mm in [5]; 12 mm in [8]; 14 mm in experiment [9]; 12 mm in [10]; 16 mm in experiment [11].
Consider `CC1(C)CCC[C@]2(C)[C@H]3Cc4occc4[C@@](C)(O)[C@@H]3C[C@@H](OC(=O)c3ccccc3)[C@@]12O` [ISOVOUACAPENOL B], for which the zone of inhibition at 30 µg/disc in experiment [14] came out at 12 mm; in experiment [4] it was 14 mm; in experiment [5], 13 mm; in experiment [8] it was 12 mm; in experiment [9], 14 mm; in experiment [10] it was 14 mm. Moreover, the zone of inhibition at 30 µg/disc in [11] amounted to 14 mm. Moreover, the Activity in experiment [1] came to 0.4; in experiment [2] it was 0.2; in [3] it was 0.4; in experiment [6] it was 0.4; in experiment [7], 0.2; in experiment [12] it was 0.4. For the same molecule, in experiment [13], the Activity is listed as 0.3.
Consider `C[C@H]1c2ccoc2C[C@H]2[C@H]1[C@@H](O)[C@@H](OC(=O)c1ccccc1)[C@@]1(O)C(C)(C)CCC[C@]21C` [ISOVOUACAPENOL C], for which the Activity in experiment [1] is reported as 0.3; in experiment [2] it was 0.2; in experiment [3], 0.6; in [6] it was 0.2; in experiment [7], 0; in experiment [12], 0.5. Moreover, in experiment [13], the Activity worked out at 0.3. The zone of inhibition at 30 µg/disc in [4] was 15 mm; in [5], 13 mm; in [8] it was 12 mm; in experiment [9], 13 mm; in experiment [10] it was 12 mm; in experiment [11], 16 mm.
Regarding `Cc1c2c(cc3occc13)[C@@]1(C)CCCC(C)(C)[C@]1(O)[C@H](OC(=O)c1ccccc1)C2` [ISOVOUACAPENOL D], the Activity in [1] amounted to 0.2; in experiment [2], 0.2; in [3], 0.2; in experiment [6] it was 0.2; in experiment [7], 0; in [12] it was 0.2. Besides, the Activity in [13] was found to be 0.2. The zone of inhibition at 30 µg/disc in experiment [4], in [5], in experiment [8], in [9], in experiment [10] and in [11] was 12 mm each time.
